# Results: ChEMBL document CHEMBL5724801, “EUbOPEN Chemogenomics Library - Multiplex” (2024)
# “And” between values parts separate entries of the source, which are not always exact repeats. Equal entries are not always repeated.
# Tested on: Fibroblast
# Assay: Multiplex assay against human fibroblast
# Format: toxicity, cell-based
# Outline: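 Cells were classed with CellPathfinder machine-learning gating, first as Hoechst high-intensity objects or normal cells, then (normal cells) as healthy, pyknosed or fragmented nuclei, and finally (pyknosed cells) as mitotic or apoptotic. Staining of live cells at seeding used Hoechst33342, BioTracker Green Microtubule Cytoskeleton Dye, MitoTracker Red and Annexin V Alexa Fluor 680, with imaging on a CQ1 microscope at 37°C and 5% CO2 after compound addition. Tubulin, mitochondrial-mass and membrane-permeability phenotypes are per cents of healthy-nucleus cells.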
# [1] = 12 h, 1 µM, compound concentration 1 uM
# [2] = 12 h, 10 µM, compound concentration 10 uM
# [3] = 24 h, 1 µM, compound concentration 1 uM
# [4] = 24 h, 10 µM, compound concentration 10 uM
# [5] = 48 h, 1 µM, compound concentration 1 uM
# [6] = 48 h, 10 µM, compound concentration 10 uM
smiles,measurement,setting,value
CC(C)(c1ccc(O)cc1)c1ccc(O)cc1 [BISPHENOL A],Population Apoptotic (%),[1],18.37% and 18.42%
same,Population Fragmented Nuclei (%),[1],10.19% and 4.35%
same,Population Healthy Nuclei (%),[1],58.6% and 79.13%
same,Population Hoechst High Intensity Objects (%),[1],0%
same,Population Membrane Permeable-Phenotype (%),[1],2.17% and 2.75%
same,Population Mitochondria Different-Phenotype (%),[1],8.7% and 5.49%
same,Population Mitotic Cells (%),[1],81.63% and 81.58%
same,Population Normal (%),[1],100%
same,Population Pyknosed Nuclei (%),[1],31.21% and 16.52%
same,Population Tubulin-Different-Phenotype (%),[1],15.22% and 10.44%
same,Total Cell Count,[1],157 and 230
same,Population Apoptotic (%),[2],4.76% and 2.94%
same,Population Fragmented Nuclei (%),[2],8.94% and 3.67%
same,Population Healthy Nuclei (%),[2],67.6% and 82.45%
same,Population Hoechst High Intensity Objects (%),[2],0%
same,Population Membrane Permeable-Phenotype (%),[2],3.31% and 0.99%
same,Population Mitochondria Different-Phenotype (%),[2],7.44% and 5.45%
same,Population Mitotic Cells (%),[2],95.24% and 97.06%
same,Population Normal (%),[2],100%
same,Population Pyknosed Nuclei (%),[2],23.46% and 13.88%
same,Population Tubulin-Different-Phenotype (%),[2],14.88% and 19.31%
same,Total Cell Count,[2],179 and 245
same,Population Fragmented Nuclei (%),[3],7.23% and 3.8%
same,Population Healthy Nuclei (%),[3],68.07% and 86.92%
same,Population Hoechst High Intensity Objects (%),[3],0%
same,Population Membrane Permeable-Phenotype (%),[3],4.42% and 3.88%
same,Population Mitochondria Different-Phenotype (%),[3],5.31% and 2.91%
same,Population Mitotic Cells (%),[3],90.24% and 59.09%
same,Population Normal (%),[3],100%
same,Population Pyknosed Nuclei (%),[3],24.7% and 9.28%
same,Population Tubulin-Different-Phenotype (%),[3],14.16% and 12.14%
same,Total Cell Count,[3],166 and 237
same,Population Apoptotic (%),[4],6.45% and 4.76%
same,Population Fragmented Nuclei (%),[4],7.18% and 3.7%
same,Population Healthy Nuclei (%),[4],76.92% and 87.65%
same,Population Hoechst High Intensity Objects (%),[4],0%
same,Population Membrane Permeable-Phenotype (%),[4],2.67% and 1.88%
same,Population Mitochondria Different-Phenotype (%),[4],6% and 4.23%
same,Population Mitotic Cells (%),[4],93.55% and 95.24%
same,Population Normal (%),[4],100%
same,Population Pyknosed Nuclei (%),[4],15.9% and 8.64%
same,Population Tubulin-Different-Phenotype (%),[4],16% and 16.43%
same,Total Cell Count,[4],195 and 243
same,Population Apoptotic (%),[5],50% and 33.33%
same,Population Fragmented Nuclei (%),[5],8.98% and 4.96%
same,Population Healthy Nuclei (%),[5],86.23% and 86.36%
same,Population Hoechst High Intensity Objects (%),[5],0%
same,Population Membrane Permeable-Phenotype (%),[5],0.69% and 2.39%
same,Population Mitochondria Different-Phenotype (%),[5],11.11% and 3.83%
same,Population Mitotic Cells (%),[5],50% and 66.67%
same,Population Normal (%),[5],100%
same,Population Pyknosed Nuclei (%),[5],4.79% and 8.68%
same,Population Tubulin-Different-Phenotype (%),[5],3.47% and 12.92%
same,Total Cell Count,[5],167 and 242
same,Population Apoptotic (%),[6],25% and 14.29%
same,Population Fragmented Nuclei (%),[6],8.49% and 3.36%
same,Population Healthy Nuclei (%),[6],85.85% and 90.76%
same,Population Hoechst High Intensity Objects (%),[6],0%
same,Population Membrane Permeable-Phenotype (%),[6],0% and 4.63%
same,Population Mitotic Cells (%),[6],75% and 85.71%
same,Population Normal (%),[6],100%
same,Population Pyknosed Nuclei (%),[6],5.66% and 5.88%
same,Population Tubulin-Different-Phenotype (%),[6],7.14% and 18.52%
same,Total Cell Count,[6],212 and 238
COC(=O)C1=C(C)NC(C)=C(C(=O)OC(C)C)C1c1cccc2nonc12 (configuration not stated) [ISRADIPINE],Population Apoptotic (%),[1],16.67% and 18.92%
same,Population Fragmented Nuclei (%),[1],8.07% and 3.38%
same,Population Healthy Nuclei (%),[1],65.84% and 81.01%
same,Population Hoechst High Intensity Objects (%),[1],0%
same,Population Membrane Permeable-Phenotype (%),[1],3.77% and 3.12%
same,Population Mitochondria Different-Phenotype (%),[1],7.55% and 11.98%
same,Population Mitotic Cells (%),[1],83.33% and 81.08%
same,Population Normal (%),[1],100%
same,Population Pyknosed Nuclei (%),[1],26.09% and 15.61%
same,Population Tubulin-Different-Phenotype (%),[1],15.09% and 16.15%
same,Total Cell Count,[1],161 and 237
same,Population Fragmented Nuclei (%),[2],12.61% and 3.08%
same,Population Healthy Nuclei (%),[2],63.04% and 75.33%
same,Population Hoechst High Intensity Objects (%),[2],0%
same,Population Membrane Permeable-Phenotype (%),[2],5.52% and 7.02%
same,Population Mitochondria Different-Phenotype (%),[2],17.24% and 19.3%
same,Population Mitotic Cells (%),[2],94.64% and 77.55%
same,Population Normal (%),[2],100%
same,Population Pyknosed Nuclei (%),[2],24.35% and 21.59%
same,Population Tubulin-Different-Phenotype (%),[2],40% and 48.54%
same,Total Cell Count,[2],230 and 227
same,Population Apoptotic (%),[3],18.52% and 21.74%
same,Population Fragmented Nuclei (%),[3],12.43% and 8.5%
same,Population Healthy Nuclei (%),[3],72.97% and 82.19%
same,Population Hoechst High Intensity Objects (%),[3],0%
same,Population Membrane Permeable-Phenotype (%),[3],5.93% and 2.46%
same,Population Mitochondria Different-Phenotype (%),[3],1.48% and 4.93%
same,Population Mitotic Cells (%),[3],81.48% and 78.26%
same,Population Normal (%),[3],100%
same,Population Pyknosed Nuclei (%),[3],14.59% and 9.31%
same,Population Tubulin-Different-Phenotype (%),[3],12.59% and 16.26%
same,Total Cell Count,[3],185 and 247
same,Population Fragmented Nuclei (%),[4],9.72% and 2.69%
same,Population Healthy Nuclei (%),[4],68.83% and 76.23%
same,Population Hoechst High Intensity Objects (%),[4],0%
same,Population Membrane Permeable-Phenotype (%),[4],4.12%
same,Population Mitochondria Different-Phenotype (%),[4],8.82% and 15.88%
same,Population Mitotic Cells (%),[4],98.11% and 80.85%
same,Population Normal (%),[4],100%
same,Population Pyknosed Nuclei (%),[4],21.46% and 21.08%
same,Population Tubulin-Different-Phenotype (%),[4],39.41% and 47.06%
same,Total Cell Count,[4],247 and 223
same,Population Apoptotic (%),[5],30% and 23.53%
same,Population Fragmented Nuclei (%),[5],7.14% and 6.07%
same,Population Healthy Nuclei (%),[5],81.87% and 87.04%
same,Population Hoechst High Intensity Objects (%),[5],0%
same,Population Membrane Permeable-Phenotype (%),[5],2.01% and 1.4%
same,Population Mitotic Cells (%),[5],70% and 76.47%
same,Population Normal (%),[5],100%
same,Population Pyknosed Nuclei (%),[5],10.99% and 6.88%
same,Population Tubulin-Different-Phenotype (%),[5],10.07% and 17.21%
same,Total Cell Count,[5],182 and 247
same,Population Apoptotic (%),[6],33.33% and 50%
same,Population Fragmented Nuclei (%),[6],9.58% and 5.05%
same,Population Healthy Nuclei (%),[6],85.42% and 89.45%
same,Population Hoechst High Intensity Objects (%),[6],0%
same,Population Membrane Permeable-Phenotype (%),[6],1.46% and 8.72%
same,Population Mitochondria Different-Phenotype (%),[6],14.63% and 8.72%
same,Population Mitotic Cells (%),[6],66.67% and 50%
same,Population Normal (%),[6],100%
same,Population Pyknosed Nuclei (%),[6],5% and 5.5%
same,Population Tubulin-Different-Phenotype (%),[6],24.39% and 55.38%
same,Total Cell Count,[6],240 and 218
